{
  "source": "PubChem BioAssay AID1665",
  "about": "(Sanford-Burnham Center for Chemical Genomics, 2009)",
  "note": "Screen size: about 190,000 compounds; about 590 (0.31%) were called active.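 The calls were made as follows: active = nuclear translocation activity above 50% at 5 µM, with a well cell count of 50 or more; inconclusive = wells under 50 cells across six images, flagged as toxic; inactive = the rest.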 The sample as a whole holds a higher share of actives than the screen did.",
  "data": [
    {"experiment": "modulators of beta-catenin nuclear translocation, primary screen, imaging, HeLa cells, immunofluorescence, high-content (AID 1665);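 as to nuclear translocation activity: per-cell ratio of nuclear to cytoplasmic median beta-catenin stain intensity; plate controls were DMSO negative control for no effect and GSK-3 inhibitor IX positive control for full effect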", "details": "at 5 µM; cell count: measured here: cell count, cytotoxicity flag; nuclear translocation activity: stronger effect = higher value", "in_short": "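Test system: human HeLa cells, native beta-catenin. Compound dosing: 5 µM primary single dose, 0.1% DMSO, 0.02–20 µM confirmation series. Incubation: compound exposure 24 h at 37°C. Detection: beta-catenin immunostaining with DAPI counterstain, 20x imaging, 6 fields/well. Read-out basis: Nuclear/cytoplasmic beta-catenin signal ratio, % activation.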", "units": {"cell count": "cells"}, "values": [
      {"smiles": "O=C(NCCN1CCN(Cc2ccccc2)CC1)c1cc2c(=O)[nH]c3ccccc3c2s1", "cell count": 1180, "nuclear translocation activity": "-3.9% (inactive)"},
      {"smiles": "Cc1ccc(/C=N/NC(=O)COc2ccccc2-c2ccccc2)cc1", "cell count": 162, "nuclear translocation activity": "107% (active)"},
      {"smiles": "Cc1cc(Nc2ccc(Cl)cc2)nc(N2CCOCC2)n1", "cell count": 1280, "nuclear translocation activity": "-0.7% (inactive)"},
      {"smiles": "CN(NC(=O)c1ccccc1)c1nc2ccccc2nc1C(F)(F)F", "cell count": 965, "nuclear translocation activity": "6.3% (inactive)"},
      {"smiles": "Cc1onc(NC(=O)c2ccc([N+](=O)[O-])o2)c1Br", "cell count": 1260, "nuclear translocation activity": "5.1% (inactive)"},
      {"smiles": "C=CCNC(=S)N1CCc2[nH]c3ccccc3c2C1", "cell count": 1340, "nuclear translocation activity": "0.9% (inactive)"},
      {"smiles": "Cc1ccc(S(=O)(=O)C2(S(=O)(=O)c3ccc(C)cc3)CCCC2)cc1", "cell count": 297, "nuclear translocation activity": "67.3% (active)"},
      {"smiles": "CC(C)c1c(O)nc(SCCOc2ccc(Cl)cc2)[nH]c1=O", "cell count": 1310, "nuclear translocation activity": "0.9% (inactive)"},
      {"smiles": "O=C(Nc1nnc(Cc2ccc(Cl)cc2)s1)c1ccncc1", "cell count": 1270, "nuclear translocation activity": "1% (inactive)"},
      {"smiles": "c1csc(-c2nnc(COc3ncnc4sccc34)o2)c1", "cell count": 1250, "nuclear translocation activity": "2.6% (inactive)"},
      {"smiles": "COC(=O)c1cc(NC(=O)c2ccco2)ccc1N1CCOCC1", "cell count": 1200, "nuclear translocation activity": "-0.7% (inactive)"},
      {"smiles": "Cc1c(C(=O)N(Cc2ccccc2)Cc2cccnc2)cnn1-c1ccc(F)cc1", "cell count": 1030, "nuclear translocation activity": "0.4% (inactive)"},
      {"smiles": "COc1ccc(CNC(=O)C2CC(c3ccc(C(F)(F)F)cc3)=NO2)cc1", "note": "(centres undefined)", "cell count": 1110, "nuclear translocation activity": "2.2% (inactive)"},
      {"smiles": "COc1cc(/C=N\\Nc2nc(-c3cccs3)c(NC(C)=O)s2)ccc1O", "cell count": 1300, "nuclear translocation activity": "0.1% (inactive)"},
      {"smiles": "O=C(Nc1cccnc1Oc1ncnc2cc(Cl)ccc12)c1ccc(F)cc1", "cell count": 1330, "nuclear translocation activity": "-0.5% (inactive)"},
      {"smiles": "CCOc1cccc(-c2nnc3sc(COc4ccc(OC)cc4)nn23)c1", "cell count": 1020, "nuclear translocation activity": "-0.9% (inactive)"},
      {"smiles": "Cc1c(C(=O)N/N=C/c2ccccc2)[nH]c2c([N+](=O)[O-])cccc12", "cell count": 474, "nuclear translocation activity": "69.8% (active)"},
      {"smiles": "Cc1cc(C)nc(SCc2cn3c(C)cc(C)nc3n2)n1", "cell count": 1340, "nuclear translocation activity": "-0.4% (inactive)"},
      {"smiles": "O=C(O)C1CCN(C(=O)c2cc(F)cc3c2OCOC3)CC1", "cell count": 1200, "nuclear translocation activity": "-2.6% (inactive)"},
      {"smiles": "Nc1c(N(CCO)C(=O)C2CCCCC2)c(=O)[nH]c(=O)n1Cc1ccccc1", "cell count": 1350, "nuclear translocation activity": "0.2% (inactive)"},
      {"smiles": "Cc1[nH]n(-c2ccccc2)c(=O)c1N=Nc1ccccc1C(=O)N1CCCCC1", "cell count": 1360, "nuclear translocation activity": "0.5% (inactive)"},
      {"smiles": "CCNC(=O)CCc1nc(-c2ccc(C)cc2)no1", "cell count": 1360, "nuclear translocation activity": "-0.5% (inactive)"},
      {"smiles": "CCn1c(=O)c([N+](=O)[O-])c(NCc2ccc3c(c2)OCO3)c2ccccc21", "cell count": 1360, "nuclear translocation activity": "-0.1% (inactive)"},
      {"smiles": "CCOC(=O)Cc1cc(=O)[nH]c(/N=C(\\N)Nc2ccc(OC)cc2)n1", "cell count": 1300, "nuclear translocation activity": "-0.7% (inactive)"},
      {"smiles": "Nc1nonc1-c1nc2ccccc2n1Cc1ccc(F)cc1", "cell count": 778, "nuclear translocation activity": "-0.5% (inactive)"},
      {"smiles": "Cc1cccc(N(C)C(=O)c2cc3c(=O)[nH]c4ccc(C)cc4c3s2)c1", "cell count": 369, "nuclear translocation activity": "61.3% (active)"},
      {"smiles": "O=[N+]([O-])/C=C1\\CCCCCN1", "cell count": 1320, "nuclear translocation activity": "0% (inactive)"},
      {"smiles": "CCOc1ccc(/C(O)=C2\\C(=O)C(=O)N(c3ccc(OC)cc3)C2c2ccccc2[N+](=O)[O-])cc1", "note": "(centres undefined)", "cell count": 1260, "nuclear translocation activity": "-0.5% (inactive)"},
      {"smiles": "COc1ccccc1/C=N\\Nc1cc(C)nc(-n2nc(C)cc2C)n1", "cell count": 900, "nuclear translocation activity": "0.7% (inactive)"},
      {"smiles": "COc1ccc(C(=O)n2nc(-c3ccc(C)cc3)nc2N)cc1OC", "cell count": 579, "nuclear translocation activity": "100% (active)"},
      {"smiles": "C[C@@H](NC(=O)OC(C)(C)C)c1nnc(S(=O)(=O)Cc2ccccc2)o1", "cell count": 1360, "nuclear translocation activity": "-0.8% (inactive)"},
      {"smiles": "CC(CNS(=O)(=O)c1ccc(Br)cc1)CN(C)C", "note": "(centres undefined)", "cell count": 1320, "nuclear translocation activity": "0.2% (inactive)"},
      {"smiles": "COc1cc(OC)cc(/C(N)=N/O)c1", "cell count": 1310, "nuclear translocation activity": "0.5% (inactive)"},
      {"smiles": "Cc1cc(=O)[nH]c2nnnn12", "cell count": 1080, "nuclear translocation activity": "-1.2% (inactive)"},
      {"smiles": "CC(/C=C/C1(O)C(C)CC(=O)CC1(C)C)OC1OC(CO)C(O)C(O)C1O", "note": "(centres undefined)", "cell count": 1080, "nuclear translocation activity": "-3% (inactive)"},
      {"smiles": "CC1=NNC(=O)C1CCC(=O)N/N=C(\\C)c1ccc(Cl)cc1", "note": "(centres undefined)", "cell count": 1240, "nuclear translocation activity": "0.6% (inactive)"},
      {"smiles": "O=C(CSc1nnc(SCc2ccc(F)cc2)s1)Nc1ccc(C(=O)O)cc1", "cell count": 1300, "nuclear translocation activity": "-1% (inactive)"},
      {"smiles": "COc1cc(C=O)ccc1Oc1nnnn1-c1ccccc1", "cell count": 1310, "nuclear translocation activity": "-0.4% (inactive)"},
      {"smiles": "COCCCn1c(-c2cccs2)nc2nc3ccccc3nc21", "cell count": 1370, "nuclear translocation activity": "-0.5% (inactive)"},
      {"smiles": "O=C(COc1ccccc1)N1CCN=C1SCc1cccc(F)c1", "cell count": 1330, "nuclear translocation activity": "0.4% (inactive)"},
      {"smiles": "Cc1nn2c(NCCN(C)C)c3c(nc2c1-c1ccccc1)CCC3", "cell count": 1430, "nuclear translocation activity": "0.3% (inactive)"},
      {"smiles": "C=CC1C(OC2OC(CO)C(O)C(O)C2O)OC=C(C(=O)OC)C1CC1CC(=O)CC(CC(=O)CCc2ccc(O)cc2)O1", "note": "(centres undefined)", "cell count": 387, "nuclear translocation activity": "79.8% (active)"}
    ]}
  ]
}
